Tested on: HFF-1 cells
Assay: SA-β-gal activity in D-gal-induced premature aging of HFF-1 cells
Type: cell-based, human
Conditions: 500 μg/mL
Summary of the method: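 HFF-1 fibroblasts were seeded at 2 × 10^4 cells/well and cultured for 24 h. Growth medium was replaced for 72 h with test sample solution containing D-gal at 20 mg/mL final. SA-β-gal activity was detected by X-gal staining, and blue positive cells were viewed by microscopy and counted against the D-gal-injured and blank control groups.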

SMILES: N[C@@H](CCC(=O)N[C@@H](CS)C(=O)NCC(=O)O)C(=O)O [GSH]
- decrease of SA-β-gal positive staining rate compared with the D-gal group: 50.61%
